# High-throughput results as filed in PubChem BioAssay.
# tolC growth inh – blocks growth of E. coli BW25113 tolC mutant; OD615; growth inhibition, % at 10 µM (by protocol); 2.2% of 65,000 active; AID 573;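 active means growth inhibition at or above a cutoff equal to the mean over every tested compound plus 3 SD, cut at about 60% in these data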;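 further: growth measured after 20 h incubation at 37 °C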
#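 signal = optical density read at 615 nm | test system = E. coli ΔtolC::kan strain BW25113 | timing = 20 h compound exposure of bacteria at 37 °C | buffer or medium = LB medium plus 50 µg/mL kanamycin | compound dosing = 10 µM final, single dose | evaluation = % inhibition of E. coli growth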
# Ecoli WT expand – growth inhibitors of E. coli BW25113 wild type; OD600 absorbance; growth inhibition, % at 100 µM; 0.15% of 98,000 active; AID 710;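 active means growth inhibition above about 50% at one test dose, limit read from the data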;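 further: growth measured after 20 h incubation at 37 °C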
# HePTP inhibitor – human HePTP phosphatase inhibition. recombinant HePTP phosphatase activity, OD absorbance. inhibition, % at 20 µM. 0.64% of 110,000 active. AID 521; in the data active means inhibition above about 50%;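 further: plate controls were vehicle for no effect and reference inhibitor for full effect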
# PostGolgi yeast – growth inhibition of a yeast mutant, post-Golgi transport screen; post-Golgi transport phenotypic cell assay; 0.9% of 98,000 active; inhibition, % at 10 µM;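 further: yeast cells grown in 1536-well plates; yeast grown about 18 h at 30C before absorbance read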
# PLAP act – activates human placental alkaline phosphatase. P05187. purified PLAP enzyme, luminescent substrate read-out; hits give high values. activation fold at 20 µM. 1.2% of 96,000 active. AID 696; in the data active means activation fold above about 2
# PostGolgi ctrl – yeast control strain growth, post-Golgi counter-screen; efflux-deficient yeast background strain, growth absorbance A615, 16 h; inhibition, % at 10 µM; 5% of 98,000 active
# Numbers without * were called inactive; x = no result given. Shown are actives, neighbours in structure and some others; about 5.4% of the full set was active somewhere. Unless noted, no stated cut-off is given here; in the data, active means inhibition above about 30%; inactive means the rest.
SMILES,tolC growth inh,Ecoli WT expand,HePTP inhibitor,PostGolgi yeast,PLAP act,PostGolgi ctrl
Cc1cc(C(=O)OCc2nc3ccccc3s2)c(C)o1,100*,1,5,17,1.1,4
COC(=O)CN1C(=O)Nc2ccc(Br)cc2C1c1ccccc1Cl (stereo not given),x,-2,-5,-9,1.6,33*
COc1ccccc1N1C(=O)c2ccc(C(=O)Nc3cc(C(=O)O)ccc3C)cc2C1=O,x,x,0,x,x,x
Cc1onc(-c2ccccc2)c1C(=O)Nc1sc(C)c(C)c1C(N)=O,x,x,9,x,x,x
COc1ccccc1NC(=O)CSc1nnc(Cc2ccccc2)o1,-2,3,0,-4,1,10
CCn1c(C(=O)NCCCc2ccccc2)cc2sccc21,81*,x,4,x,x,x
O=C(Nc1ncn[nH]1)c1ccc(Cl)c(S(=O)(=O)N2CCCCCC2)c1,x,-20,x,-5,2.1*,3
COc1cc(Cl)c(C)cc1NC(=O)COc1cc(C)nc(C(C)C)n1,6,2,6,9,1.1,-1
O=C(Nc1cccc(-c2nc3ncccc3o2)c1)c1cc2ccccc2o1,11,-11,x,11,1.5,35*
Cc1ccccc1Cn1nnc(C(=O)Nc2cccc(C)c2C)c1N,27,-2,1,1,0.9,26
Cc1ccc(C(=O)Nc2c(C(=O)Nc3ccccc3)cnn2-c2ccccc2)cc1,x,x,-2,x,x,x
CCN(CC)c1ncn(Cc2c(Cl)cccc2Cl)c2ncnc1-2,x,-5,x,-36,0.9,34*
CCS(=O)(=O)N1Cc2ccccc2CC1C(=O)Nc1nc2ccccc2[nH]1 (stereo not given),5,2,4,-7,2.4*,1
CC(C)NC(=O)c1cc2nc(-c3ccco3)cc(C(F)(F)F)n2n1,x,-1,x,8,0.9,8
Cc1ccc(CN2CCN(/N=C/c3cc(Br)ccc3O)CC2)cc1,x,-7,x,74*,1,22
COc1ccc(NC(=O)C(=O)N/N=C/c2cc(C)n(-c3cccc(Cl)c3Cl)c2C)c(OC)c1,x,-7,x,3,2*,4
CCCCCCn1c(-c2ccco2)nc2oc3cc(OC)ccc3c(=O)c2c1=O,13,-15,8,0,1.3,15
COc1ccc(/C=C2/C(C)=C(C#N)c3nc(N)c(C#N)c(C)c32)cc1Br,x,x,-2,x,x,x
CCc1nnc(NS(=O)(=O)c2ccc(N/C=C\C(=O)c3ccc4c(c3)OCO4)cc2)s1,x,x,4,x,x,x
CC(C)Oc1ccc(CNC2CCOC(C)(C)C2)cc1 (stereo not given),-35,-8,14,1,1.3,42*
Cc1ccc(-c2[nH]nc(N)c2N=Nc2ccccc2C)cc1,x,1,x,54*,1,63*
N#Cc1c(N)nc(SCc2ccccn2)c(C#N)c1-c1cccs1,8,-5,6,10,1.3,54*
COc1ccc(-c2cc(C3CCN(c4ccc(C(C)=O)cc4[N+](=O)[O-])CC3)[nH]n2)cc1,x,-11,x,21,1.3,37*
COc1ccc(-n2c(-c3ccccc3)nc(=S)c3c2CCCC3)cc1,x,2,x,0,1,64*
Cc1nn(Cc2ccc(Cl)c(Cl)c2)c(C)c1NC(=O)c1cc(-c2ccc3c(c2)OCO3)on1,23,-5,-22,5,0.8,23
SMILES,tolC growth inh,Ecoli WT expand,HePTP inhibitor,PostGolgi yeast,PLAP act,PostGolgi ctrl
O=C(Nc1ccc(O)cc1)c1ccc2c(c1)C(=O)N(c1ccccn1)C2=O,x,x,0,x,x,x
COc1ccc2nc(Nc3nc4ccccc4c(=O)[nH]3)nc(C)c2c1,x,x,-19,x,x,x
O=C(NC(=S)Nc1cc(Cl)c(Cl)cc1Cl)c1ccco1,x,x,-6,x,x,x
CC12CC3(C)CC(C)(C1)CC(NC(=O)N1CCCC1)(C2)C3,x,3,x,12,0.9,32*
Cc1ccc(S(=O)(=O)c2c(N)n(/N=C/c3ccco3)c3nc4ccccc4nc23)cc1,15,-14,7,9,1.6,41*
COc1ccc2[nH]c3c(=O)n(CCCCC(=O)NCCN4CCCC4)c(=S)[nH]c3c2c1,61*,2,3,5,1.5,7
Cc1c(C=C(C#N)C#N)c(C)c([N+](=O)[O-])c(C)c1[N+](=O)[O-],x,x,-13,x,x,x
CCOC(=O)c1cnc2c(C#N)c(C)nn2c1C,-19,-3,2,-20,1.1,12
CCOc1cc(/C=C2\SC(=S)N(Nc3ccccc3)C2=O)ccc1O,x,-12,12,9,1.1,61*
COc1ccc(NS(=O)(=O)c2cccc(C(=O)N/N=C(\C)c3ccc(-n4ccnc4)cc3)c2)cc1,x,-6,x,8,2.1*,4
CCCN1C/C(=C\c2ccc([N+](=O)[O-])cc2)C(=O)/C(=C/c2ccc([N+](=O)[O-])cc2)C1,x,x,7,x,x,x
